Screening data deposited in PubChem BioAssay by several laboratories.
NTR1 agonist: agonists of human neurotensin receptor NTR1; hit rate 0.17% among 330,000; activation, % at 20 µM; NTR1-U2OS beta-arrestin-GFP spot imaging, agonist mode;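 active = activation at or above 40% of the spot to cytoplasm intensity ratio, with at least 20 cells analyzed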
OX1R antag-1: antagonists of human orexin 1 receptor (OX1R). OX1R-expressing cells, FRET antagonist read-out. inhibition, % at 6.6 µM. hit rate 1.8% among 330,000. O43613. AID 485270; in the data active = inhibition mostly above about 38%, no sharp cut-off; inactive = mostly below about 40%
Target sequence (O43613 whole entry, looked up): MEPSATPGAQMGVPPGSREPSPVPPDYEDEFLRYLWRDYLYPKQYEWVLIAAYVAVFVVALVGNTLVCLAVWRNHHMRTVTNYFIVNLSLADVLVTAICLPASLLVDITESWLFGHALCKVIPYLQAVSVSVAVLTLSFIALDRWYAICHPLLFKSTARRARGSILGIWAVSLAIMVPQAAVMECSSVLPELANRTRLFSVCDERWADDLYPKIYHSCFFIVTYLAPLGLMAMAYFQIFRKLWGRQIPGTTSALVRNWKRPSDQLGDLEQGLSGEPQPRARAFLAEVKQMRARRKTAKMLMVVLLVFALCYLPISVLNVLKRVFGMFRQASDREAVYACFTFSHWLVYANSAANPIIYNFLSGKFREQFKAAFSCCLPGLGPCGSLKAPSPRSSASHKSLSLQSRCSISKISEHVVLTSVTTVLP
OX1R antag-2: antagonists of human orexin 1 receptor. O43613. CHO/OX1R cells, Fluo-8 calcium fluorescence, orexin A. inhibition, % at 5 µM. hit rate 0.43% among 330,000. AID 434989;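 active = inhibition above its plate's threshold, mean inhibition of all tested compounds on the plate plus 3 SD, cut at about 37% in these data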
TAAR1 antag: human TAAR1 antagonism; Q96RJ0; hit rate 1.5% among 360,000; inhibition, % at 3 µM; CHO RD-HGA16 TAAR1, Fluo-8 calcium fluorescence, antagonist;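 active = inhibition above a per-plate cutoff, the mean inhibition of test compounds on that plate plus 3 SD, cut at about 49% in these data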
Target sequence (Q96RJ0 whole entry, looked up): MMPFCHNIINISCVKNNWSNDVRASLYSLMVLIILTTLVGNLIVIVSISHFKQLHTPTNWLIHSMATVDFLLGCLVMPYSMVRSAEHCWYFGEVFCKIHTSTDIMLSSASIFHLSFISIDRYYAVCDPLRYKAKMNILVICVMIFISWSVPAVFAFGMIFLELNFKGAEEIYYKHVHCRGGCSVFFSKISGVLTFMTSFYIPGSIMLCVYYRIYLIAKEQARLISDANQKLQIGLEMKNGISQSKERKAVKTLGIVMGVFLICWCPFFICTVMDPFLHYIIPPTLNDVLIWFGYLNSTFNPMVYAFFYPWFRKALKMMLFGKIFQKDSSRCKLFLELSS
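System: CHO RD-HGA16 cells bearing hTAAR1. Reagent: EC80 β-phenethylamine stimulus. Schedule: seeding 17-24 h prior, 75-min 37 °C, 30-min RT dye loading. Signal: Fluo-8 intracellular calcium dye fluorescence, real-time kinetic reads. Read-out: % inhibition from peak post-agonist over basal fluorescence ratio. Benchmarks: vehicle wells and EC80 agonist wells. Replicates: n of 1.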
TAAR1 agonist: agonists of human TAAR1; Q96RJ0; hit rate 0.99% among 360,000; CHO RD-HGA16 TAAR1, Fluo-8 calcium fluorescence; vehicle wells 0%, saturating PEA agonist 100%; activation, % at 3 µM;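 active = activation above the mean activation of all test compounds in the run plus 3 SD, cut at about 38% in these data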
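System: CHO-derived RD-HGA16 cells with stable Gα16 and human TAAR1. Times: 17-24 h plating, Fluo-8 75 min 37 °C, 30 min RT. Measured by: calcium-sensitive Fluo-8 signal, excitation 470-495, emission 515-575 nm. Read-out basis: % activation relative to PEA EC100 response. Control set: DMSO and PEA EC100. Repeats: no replicates (n 1).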
CHO parental Ca: counter-screen for OX1R antagonists: effect in parental CHO cells | inhibition, % at 5.6 µM | AID 463079 | hit rate 0.63% among 330,000 | parental CHO-K1, ATP-induced calcium, Fluo-8 fluorescence;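 active = inhibition above that plate's mean sample inhibition plus 3 SD, cut at about 26% in these data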
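Test system: untransfected parental CHO cell line. Compound: one dose, 5.6 µM nominal. Detection: intracellular calcium via Fluo-8 no-wash fluorescent dye. Measure: % inhibition. Benchmarks: ATP-challenged DMSO wells low, unchallenged DMSO wells high.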
TAAR1 ag confirm: human TAAR1 agonism, confirmed; shares compounds with TAAR1 agonist; hit rate 82% among 2,400; CHO RD-HGA16 TAAR1, Fluo-8 calcium fluorescence; scaled: DMSO 0%, maximal phenethylamine 100%; activation, % at 3 µM;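 active = activation above a cutoff set at the run's mean compound activation plus 3 SD, cut at about 39% in these data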
Ga16 nonsel ag: nonselective agonist in parental cells, TAAR1 agonist counter-screen; shares compounds with TAAR1 agonist; CHO-Ga16 parental, Fluo-8 calcium fluorescence; normalized to maximal ATP response, DMSO zero; activation, % at 3 µM; hit rate 50% among 2,400;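 active = activation above the run cutoff, the mean activation over all tested wells plus 3 SD, cut at about 12% in these data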
TAAR1 desens: counter-screen for human TAAR1 agonists: agonists that desensitize TAAR1. shares compounds with TAAR1 agonist. CHO RD-HGA16 hTAAR1, Fluo-8 calcium, beta-PEA response inhibition. inhibition, % at 3 µM. hit rate 46% among 2,400. AID 651951;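 active = inhibition above the run cutoff, the mean inhibition of all test compounds plus 3 SD, cut at about 49% in these data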;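 also: beta-PEA stimulus applied at its EC80; loss of beta-PEA calcium signal after compound pretreatment read as receptor desensitization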
Ga16 nonsel ant: counter-screen for TAAR1 agonists: nonselective Ga16 antagonists; AID 651952; inhibition, % at 3 µM; hit rate 39% among 2,400; CHO-Ga16 ATP-induced calcium, Fluo-8 fluorescence; shares compounds with TAAR1 agonist;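 active = inhibition above the plate's mean compound inhibition plus 3 SD, computed per plate, cut at about 22% in these data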
Large screens that a line does not name were inactive (follow-up assays come after a bar, where shown). Hits are enriched below; roughly 4% of the tested compounds scored in any of these assays.

COc1cc(-c2noc(C)c2/C=C/c2ccc(C(=O)O)cc2)cc(OC)c1OC	none
COc1ccc(Cl)cc1NC(=O)c1cc(-c2ccccc2O)n[nH]1	none
CC(=O)c1ccc(N2CCN(C(=O)c3ccc(Cn4c(=S)[nH]c5ccc(N6CCOCC6)cc5c4=O)cc3)CC2)cc1	TAAR1 agonist 52.9 | TAAR1 ag confirm inactive | Ga16 nonsel ag inactive | TAAR1 desens inactive | Ga16 nonsel ant inactive
Nc1ccn([C@@H]2O[C@H](C(=O)N[C@H](Cc3ccccc3)C(=O)Nc3ccc4scnc4c3)[C@@H](O)[C@H]2O)c(=O)n1	none (no result: NTR1 agonist, OX1R antag-1, OX1R antag-2, CHO parental Ca)
O=C1NCCN(Cc2ccc(Cl)c(F)c2)C1CC(=O)N1CCc2ccccc2C1 (stereo unspecified)	TAAR1 agonist 60 | TAAR1 ag confirm 92 | Ga16 nonsel ag inactive | TAAR1 desens inactive | Ga16 nonsel ant inactive
Cc1nn(-c2ccccc2)c(C)c1/C=N/n1c(-c2ccc(Cl)cc2)n[nH]c1=S	none
CN(C(=O)c1ccc(NC(=O)Cc2ccc([N+](=O)[O-])cc2)cc1)C1CC1	TAAR1 agonist 77 | TAAR1 ag confirm 97 | Ga16 nonsel ag 41 | TAAR1 desens inactive | Ga16 nonsel ant inactive
COCc1[nH]nc2c1C(c1ccc(Br)cc1)N(Cc1ccccc1)C2=O (stereo unspecified)	none (no result: NTR1 agonist, OX1R antag-1, OX1R antag-2, CHO parental Ca)
CCCc1nnc(SCC(=O)Nc2nc(C)cs2)n1CCOC	none
COc1ccc(-c2csc(C(O)c3ccc(F)c(F)c3)n2)cc1 (stereo unspecified)	TAAR1 antag 77, TAAR1 agonist 57 (no result: NTR1 agonist, OX1R antag-1, OX1R antag-2, CHO parental Ca) | TAAR1 ag confirm 52 | Ga16 nonsel ag 33 | TAAR1 desens 70 | Ga16 nonsel ant 53
CN1CC[C@@H]2CN(S(=O)(=O)c3ccccc3)[C@H](c3ccccc3Br)C[C@@H]21	none (no result: NTR1 agonist, OX1R antag-1, OX1R antag-2, CHO parental Ca)
COc1ccccc1NC(=O)C(C)OC(=O)Cc1ccsc1 (stereo unspecified)	none (no result: OX1R antag-1, OX1R antag-2, CHO parental Ca)
O=S(=O)(NC1CCc2ccccc21)c1ccccc1 (stereo unspecified)	none (no result: NTR1 agonist, OX1R antag-1, OX1R antag-2, CHO parental Ca)
COc1ccc(OC)c(-c2csc(NC(=O)Cc3ccc(OC)c(OC)c3)n2)c1	none
Fc1cc(Cl)ccc1Nc1nc(NCc2ccccc2)nc2ccsc12	none (no result: NTR1 agonist, OX1R antag-1, OX1R antag-2, CHO parental Ca)
Cn1c(CS/C(N)=N/N=C/c2ccccc2)c(Br)c(=O)n1-c1ccccc1	TAAR1 agonist 44 | TAAR1 ag confirm 46 | Ga16 nonsel ag inactive | TAAR1 desens inactive | Ga16 nonsel ant inactive
O=C(O)c1cc(N2CCCC2)ccn1	none (no result: NTR1 agonist, OX1R antag-1, OX1R antag-2, CHO parental Ca)
O=C(Nc1ccc(Cl)c(C(F)(F)F)c1)NC1CC2CCCC(C1)N2C1CC1 (stereo unspecified)	TAAR1 agonist 68.4 | TAAR1 ag confirm 70.5 | Ga16 nonsel ag 24.8 | TAAR1 desens inactive | Ga16 nonsel ant 25.4
Cc1c(Cl)cccc1NC(=S)N1CCc2ccccc2C1	TAAR1 agonist 74 | TAAR1 ag confirm 69 | Ga16 nonsel ag inactive | TAAR1 desens inactive | Ga16 nonsel ant inactive
CC1CCN(c2ccc(NC(=O)Cc3ccccc3)cc2)CC1	TAAR1 antag 53.1, TAAR1 agonist 84.2 | TAAR1 ag confirm inactive | Ga16 nonsel ag 20.1 | TAAR1 desens inactive | Ga16 nonsel ant inactive
O=C(CN1CCc2ccccc2C1)Nc1ccccc1C(F)(F)F	TAAR1 agonist 56 | TAAR1 ag confirm 75 | Ga16 nonsel ag inactive | TAAR1 desens 52 | Ga16 nonsel ant inactive
Nc1ccn([C@@H]2O[C@H](C(=O)N3CCN(C(=O)N4CCCCC4)CC3)[C@@H](O)[C@H]2O)c(=O)n1	none (no result: NTR1 agonist, OX1R antag-1, OX1R antag-2, CHO parental Ca)
COc1ccc2c(CN(C)Cc3ccccc3)cc(=O)oc2c1	none (no result: NTR1 agonist, OX1R antag-1, OX1R antag-2, CHO parental Ca)
CCCCCNCC(=O)Nc1cccc(C(=O)Nc2cccc(C(F)(F)F)c2)c1	TAAR1 antag 50, TAAR1 agonist 72 | TAAR1 ag confirm 76 | Ga16 nonsel ag 46 | TAAR1 desens 56 | Ga16 nonsel ant 46
Cc1ccc(CONC(=O)c2cccc([N+](=O)[O-])c2)cc1	none
COc1cccc(/C=N/Nc2snc(SC)c2C#N)c1O	OX1R antag-1 60, TAAR1 antag 60, TAAR1 agonist 75 | TAAR1 ag confirm 69 | Ga16 nonsel ag 52 | TAAR1 desens 82 | Ga16 nonsel ant 44
Cc1ccc(Nc2nc(N)c3ccccc3n2)cc1Cl	TAAR1 agonist 50 | TAAR1 ag confirm 83 | Ga16 nonsel ag 24 | TAAR1 desens 75 | Ga16 nonsel ant inactive
O=C1N=C(N2CCOCC2)S/C1=C\c1ccc(OS(=O)(=O)c2ccccc2)cc1	none
CC1(c2ccc(OC(F)F)cc2)NC(=O)N(CC(=O)Nc2ccccc2)C1=O (stereo unspecified)	OX1R antag-2 52.0, TAAR1 antag 98.7, TAAR1 agonist 147.8, CHO parental Ca 49.3 | TAAR1 ag confirm 138.6 | Ga16 nonsel ag 92.4 | TAAR1 desens 100.6 | Ga16 nonsel ant 72.5
COc1ccc(N(C(=O)CS(=O)CC(=O)Nc2ccc(F)cc2)C(C(=O)NC2CCCCC2)c2cccs2)cc1 (stereo unspecified)	none
COc1ccc(NC(=O)C2(C)CCN2CCc2ccccc2)cc1OC (stereo unspecified)	none (no result: NTR1 agonist, OX1R antag-1, OX1R antag-2, CHO parental Ca)
Cc1ccc(NN2C(=O)C=C(c3ccccc3)C2=O)cc1	TAAR1 agonist 52 (no result: OX1R antag-1, OX1R antag-2, CHO parental Ca) | TAAR1 ag confirm inactive | Ga16 nonsel ag 20 | TAAR1 desens inactive | Ga16 nonsel ant 44
CN1CCN(c2ccc(S(=O)(=O)N3CCCCC3)cc2NC(=O)Cc2ccc(Cl)cc2)CC1	TAAR1 agonist 57 | TAAR1 ag confirm inactive | Ga16 nonsel ag 28 | TAAR1 desens inactive | Ga16 nonsel ant 22
CC1CCN(C(=O)CCNS(=O)(=O)c2ccc3c(c2)c(=O)n(C)c(=O)n3C)CC1	none
O=C(Nc1ccc(N2CCOCC2)cc1)Nc1ccc(Cl)c(Cl)c1	OX1R antag-2 45, TAAR1 antag 90, TAAR1 agonist 65, CHO parental Ca 51 | TAAR1 ag confirm 40 | Ga16 nonsel ag 30 | TAAR1 desens 89 | Ga16 nonsel ant 62
Cc1noc(C)c1C(=O)Nc1cc(Cl)ccc1N1CCOCC1	none
C=CCSc1nnc(NC(=O)CCN2C(=O)C3CC=CCC3C2=O)s1 (stereo unspecified)	none
CCCCCCCCN1C(=O)[C@@H](CC(=O)NCCc2ccccc2OC)C[C@@]2(C(=O)OC)C1=C[C@H](C(C)(C)C)O[C@@H]2C	TAAR1 agonist 75.1 (no result: NTR1 agonist, OX1R antag-1, OX1R antag-2, CHO parental Ca) | TAAR1 ag confirm 85.0 | Ga16 nonsel ag inactive | TAAR1 desens 52.4 | Ga16 nonsel ant inactive
OC(c1cc(C(F)(F)F)nc2c(C(F)(F)F)cccc12)C1CCCCN1 (stereo unspecified)	TAAR1 antag 50, TAAR1 agonist 67 | TAAR1 ag confirm 68 | Ga16 nonsel ag 44 | TAAR1 desens 60 | Ga16 nonsel ant 54
